PMC9047252 (RSC Advances, 2020)

Experiments:
LO2 cells = experiment: CCK-8 cytotoxicity assay, LO2; type: cell-based; settings: Homo sapiens, L02, 72 h, read-out: IC50 LO2
In short: (§1)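 Cells seeded at 2500–3000 per well and held at 37 °C for 24 h, then exposed in triplicate to a range of test compound concentrations for 72 h, with 0.1% DMSO as control. CCK-8 added and incubated 2 h at 37 °C, then absorbance read at 450 nm. IC50 calculated and given as mean ± SD from three independent experiments.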

K562 cells [1] = experiment: CCK-8 antiproliferative assay, K562; type: cell-based; settings: Homo sapiens, K562, 72 h, read-out: IC50 K562
In short: as §1

K562/ADR cells [2] = experiment: CCK-8 antiproliferative assay, K562/ADR; type: cell-based; settings: Homo sapiens, 72 h, read-out: IC50 K562/ADR
In short: as §1

K562/ADR cells [3] = experiment: Intracellular NO, DAF-FM DA, K562/ADR; type: cell-based, human; settings: 10c 1, 10, 100 μM, 3 and 7 100 μM, 3 h
In short: (§2)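 Cells exposed to 0.1% DMSO or test compound at 37 °C for 3 h. Harvested, PBS-washed, and loaded with DAF-FM DA (50 μmol L−1) in incubation buffer at 37 °C for 30 min. Washed again, then NO fluorescence read by fluorescence microscopy and microplate reader. Three independent experiments, mean ± SD; Student's t-test against control.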

K562 cells [4] = experiment: Intracellular NO, DAF-FM DA, K562; type: cell-based, human; settings: 10c 1, 10, 100 μM, 3 and 7 100 μM, 3 h
In short: as §2

HT-29 cells = settings: read-out: IC50 in HT-29 cells; cited from earlier work
K562/ADR cells [5] = experiment: Western blot analysis, K562/ADR; type: cell-based, human; settings: 10c 1, 5, 10 μM, 3 10 μM, 24 h
K562 cells [6] = experiment: Western blot analysis, K562; type: cell-based, human; settings: 10c 1, 5, 10 μM, 3 10 μM, 24 h

Row | Compound | IC50 (K562 cells [1]) [µM] | IC50 (K562/ADR cells [2]) [µM] | IC50 (LO2 cells) [µM] | generation of intracellular NO (K562/ADR cells [3]) | generation of intracellular NO (K562 cells [4]) | IC50 (HT-29 cells) [nM] | AKT phosphorylation (K562/ADR cells [5]) | AMPK and JNK phosphorylation (K562/ADR cells [5]) | AKT phosphorylation (K562 cells [6]) | AMPK and JNK phosphorylation (K562 cells [6])
1 | C[C@H]1[C@@H](O)O[C@@H]2O[C@@]3(C)CC[C@H]4[C@H](C)CC[C@@H]1[C@@]24OO3 [compound 2, dihydroartemisinin] | 8.67 ± 0.277 | 28.1 ± 1.09 | 19.9 ± 1.66 |  |  |  |  |  |  | 
2 | O=C(CCCO[N+](=O)[O-])Oc1ccccc1C(=O)Oc1ccc(-c2cc(=S)ss2)cc1 [NOSH-1] |  |  |  |  |  | 48 |  |  |  | 
3 | COC(=O)C[C@](O)(CCCC(C)(C)O)C(=O)O[C@@H]1C(OC)=C[C@]23CCCN2CCc2cc4c(cc2[C@H]13)OCO4 [HHT, homoharringtonine] | 0.367 ± 0.011 | 3.26 ± 0.082 | 0.915 ± 0.149 |  |  |  |  |  |  | 
4 | COc1cccc2c1C(=O)c1c(O)c3c(c(O)c1C2=O)C[C@@](O)(C(=O)CO)C[C@@H]3O[C@H]1C[C@H](N)[C@H](O)[C@H](C)O1 [ADR, adriamycin] | 0.672 ± 0.056 | 9.16 ± 0.658 | 2.74 ± 0.123 |  |  |  |  |  |  | 
5 | C[C@@H]1CC[C@H]2[C@@H](C)C(=O)O[C@@H]3O[C@@]4(C)CC[C@@H]1[C@]32OO4 [compound 1, Artemisinin] | 11.1 ± 0.832 | > 200 | 83.3 ± 1.99 |  |  |  |  |  |  | 

The next lines start with results.

Row | IC50 (K562 cells [1]) [µM] | IC50 (K562/ADR cells [2]) [µM] | Compound | IC50 (LO2 cells) [µM] | generation of intracellular NO (K562/ADR cells [3]) | generation of intracellular NO (K562 cells [4]) | IC50 (HT-29 cells) [nM] | AKT phosphorylation (K562/ADR cells [5]) | AMPK and JNK phosphorylation (K562/ADR cells [5]) | AKT phosphorylation (K562 cells [6]) | AMPK and JNK phosphorylation (K562 cells [6])
6 | > 200 | > 200 | O=[N+]([O-])O[C@@H]1CO[C@H]2[C@@H]1OC[C@@H]2O [compound 7, isosorbide 5-mononitrate] | > 200 | increased the intracellular NO levels | increased the intracellular NO levels |  |  |  |  | 
7 | > 200 | > 200 | Oc1ccc(-c2cc(=S)ss2)cc1 [compound 4, 5-(4-hydroxyphenyl)-3H-1,2-dithiole-3-thione] | > 200 |  |  |  |  |  |  | 
8 | 10.2 ± 0.135 | 36.4 ± 2.9 | C[C@H]1[C@H](OC(=O)CCC(=O)O)O[C@@H]2O[C@@]3(C)CC[C@H]4[C@H](C)CC[C@@H]1[C@@]24OO3 [compound 3, artesunate] | 19.9 ± 0.331 | increased the intracellular NO levels | increased the intracellular NO levels |  | clearly reduced the levels of AKT phosphorylation | up-regulated the levels of AMPK and JNK phosphorylation | clearly reduced the levels of AKT phosphorylation | up-regulated the levels of AMPK and JNK phosphorylation
